Experimental data as given in EPA's CvTdb concentration-time database.

Key:
human [1] = assay: amount in urine after dosing (umol); conditions: dosed: tert-amyl methyl ether
Method in brief: (§1)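 Data points giving concentration or amount against time came from published in vivo toxicokinetic studies and from two structured collections. PubMed searching, classifier screening and manual review located the studies. Most points were digitised from plot screenshots using WebPlotDigitizer, the rest were copied from tables, and all keep their reported units.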

rat [2] = assay: amount in urine after dosing (umol); conditions: dosed: tert-amyl methyl ether, 38.4 ppm, inhalation, duration: 4 hr, F344 (Harlan Winkelmann)
human [3] = assay: concentration in blood after dosing; conditions: dosed: tert-amyl methyl ether
Method in brief: as §1

human [4] = assay: concentration in blood after dosing; negative times count back from the end of exposure; conditions: inhalation
Method in brief: as §1

rat [5] = assay: concentration in expired air after dosing; conditions: dosed: 1,1,2-trichloroethane, 501 ppm, inhalation, duration: 6 hr
rat [6] = assay: concentration in expired air after dosing; conditions: dosed: 1,1,2-trichloroethane, 501 ppm, inhalation, duration: 6 hr; remark: listed apart in the source

CCC(C)(C)O [tert-amyl alcohol]
oral
Conditions | amount in urine | concentration in blood [nM]
human [1], 0 h, 5 mg | 0.00166 | –
human [1], 0 h, 15 mg | 0.00586 | –
human [1], 6.182 h, 15 mg | 0.181 | –
human [1], 6.2 h, 5 mg | 0.176 | –
human [1], 11.93 h, 15 mg | 0.0638 | –
human [1], 11.99 h, 5 mg | 0.0598 | –
human [1], 17.98 h, 15 mg | 0.0106 | –
human [1], 18.09 h, 5 mg | 0.0183 | –
human [3], 0.9886 h, 15 mg | – | 972
human [3], 1.015 h, 5 mg | – | 445
human [3], 2.032 h, 15 mg | – | 777
human [3], 2.058 h, 5 mg | – | 340
human [3], 3.046 h, 5 mg | – | 276
human [3], 3.982 h, 15 mg | – | 540
human [3], 4.006 h, 5 mg | – | 220
human [3], 6.037 h, 5 mg | – | 155
human [3], 6.041 h, 15 mg | – | 355
human [3], 8.046 h, 15 mg | – | 254
human [3], 8.067 h, 5 mg | – | 111
human [3], 9.995 h, 15 mg | – | 177
human [3], 10.02 h, 5 mg | – | 86.5
human [3], 12.03 h, 15 mg | – | 101
human [3], 12.05 h, 5 mg | – | 67.4

inhalation, duration: 4 hr
Conditions | amount in urine | concentration in blood [nM]
human [1], 0.144 h, 38.4 ppm | 1.36 | –
human [1], 5.941 h, 3.8 ppm | 0.345 | –
human [1], 6.198 h, 38.4 ppm | 2.11 | –
human [1], 12.1 h, 3.8 ppm | 0.143 | –
human [1], 12.11 h, 38.4 ppm | 1.74 | –
human [1], 17.91 h, 3.8 ppm | 0.0476 | –
human [1], 18.16 h, 38.4 ppm | 0.992 | –
human [1], 24.21 h, 38.4 ppm | 0.62 | –
human [1], 30.05 h, 38.4 ppm | 0.248 | –
human [1], 36.11 h, 38.4 ppm | 0.372 | –
human [1], 248 s, 3.8 ppm | 0.119 | –
human [3], 2.005 h, 3.8 ppm | – | 816
human [3], 2.034 h, 38.4 ppm | – | 7740
human [3], 3.957 h, 38.4 ppm | – | 6550
human [3], 3.966 h, 3.8 ppm | – | 480
human [3], 6.018 h, 38.4 ppm | – | 5900
human [3], 7.942 h, 38.4 ppm | – | 4140
human [3], 9.948 h, 38.4 ppm | – | 3160
human [3], 11.98 h, 38.4 ppm | – | 2850
human [3], 23.91 h, 38.4 ppm | – | 835
human [3], 78 s, 3.8 ppm | – | 960
human [3], 99 s, 38.4 ppm | – | 9530

rat [2]
Conditions | amount in urine
5.91 h | 0.0178
11.97 h | 0.0273
17.83 h | 0.0115
23.9 h | 0.0462

human [4], dosed: tert-amyl methyl ether, duration: 4 hr, male
Conditions | concentration in blood [nM]
0.6509 h, 50 ppm | 17000
0.7385 h, 15 ppm | 4840
1.158 h, 50 ppm | 16000
1.169 h, 15 ppm | 4710
2.413 h, 50 ppm | 13400
2.567 h, 15 ppm | 4380
6.871 h, 50 ppm | 7280
7.192 h, 15 ppm | 2200
19.71 h, 50 ppm | 1840
19.75 h, 15 ppm | 597
141 s, 15 ppm | 5450

concentration in blood [nM], human [4], dosed: tert-amyl methyl ether, duration: 4 hr, male, during exposure
Conditions | -4 h | -3.999 h | -3.146 h | -3.049 h | -1.944 h | -1.922 h | -1.113 h | -1.062 h
15 ppm | 6 | – | – | 1700 | – | 3520 | – | 4030
50 ppm | – | 10 | 6060 | – | 5580 | – | 11900 | –

CCCCOCCO [2-butoxyethanol]
human [4], dosed: 2-butoxyethanol, 20 ppm, duration: 2 hr
Conditions | concentration in blood [nM]
0.1474 h | 4330
0.3298 h | 3310
0.4842 h | 3420
0.6526 h | 2200
1.004 h | 1410
1.326 h | 1000
1.663 h | 1090
1.986 h | 987
25 s | 7200
227 s | 4220

human [4], dosed: 2-butoxyethanol, 20 ppm, duration: 2 hr, during exposure
Conditions | concentration in blood [nM]
-1.916 h | 2830
-1.832 h | 2770
-1.677 h | 4530
-1.34 h | 5020
-1.018 h | 7010
-0.6807 h | 7200
-0.3438 h | 7400

ClCC(Cl)Cl [1,1,2-trichloroethane]
concentration in expired air [ng/mL]
Conditions | rat [5] | rat [6]
0.1604 h | – | 149
0.3009 h | – | 215
0.4836 h | 248 | 275
0.7365 h | 321 | 258
0.9895 h | 250 | 331
1.495 h | 233 | 272
2.493 h | 201 | –
2.507 h | – | 253
3.491 h | 225 | –
3.505 h | – | 180
3.996 h | 197 | 164
4.488 h | 185 | –
4.502 h | – | 139
4.98 h | 134 | 152
6.498 h | 67.1 | 75.2
6.989 h | 42.2 | 51.8
7.481 h | 36.1 | –
7.495 h | – | 24.6
7.987 h | 21.3 | 14.7
8.985 h | 11.1 | 6.7
9.996 h | 3.53 | 5.67
10.98 h | 2.46 | 3.53
13 min | 204 | –
223 s | 110 | –
